ChEMBL document CHEMBL1131331, “Structure-activity studies on anticonvulsant sugar sulfamates related to topiramate. Enhanced potency with cyclic sulfate derivatives” (J Med Chem, 1998)

Columns and labels:
Mus musculus [1] = experiment: Activity against maximal electroshock seizures in mice, 4 hr following oral administration of 40 mg/kg of compound; assay type: functional
How it was run: (§1)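 Mouse maximal electroshock seizure test. An electric shock is applied through corneal electrodes, and block of the hind-limb tonic-extensor seizure is scored. Compounds are given orally, usually to 10 mice per group, and tested 4 h after dosing. The result is reported as percent of dosed animals protected at the stated dose.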

Mus musculus [2] = experiment: Activity against maximal electroshock seizures in mice, 4 hr following oral administration of 80 mg/kg of compound; assay type: functional; how it was run: as §1
Mus musculus [3] = experiment: Effective dose against maximal electroshock seizures in mice, at 4 hr following oral administration of 10 mg/kg of compound; assay type: functional
Mus musculus [4] = experiment: Compound activity was measured at 4 hr following administration of the oral dosage (perorally) 5 mg/kg in mice, and is reported as percent block at the given dose.; assay type: functional; how it was run: as §1
Mus musculus [5] = experiment: Activity against maximal electroshock seizures in mice, 4 hr following oral administration of 35 mg/kg of compound; assay type: functional; how it was run: as §1
Mus musculus [6] = experiment: Inhibition of maximal electroshock seizures in mice, 4 hr following 10 mg/kg p.o. administration.; assay type: functional; details: route oral; how it was run: as §1
Mus musculus [7] = experiment: Activity against maximal electroshock seizures in mice, 4 hr following oral administration of 37.5 mg/kg of compound; assay type: functional; how it was run: as §1
Mus musculus [8] = experiment: Activity against maximal electroshock seizures in mice, 4 hr following oral administration of 18.75 mg/kg of compound; assay type: functional; how it was run: as §1
Mus musculus [9] = experiment: Compound activity was measured at 4 hr following administration of the oral dosage (perorally) 300 mg/kg in mice, and is reported as percent block at the given dose.; assay type: functional; how it was run: as §1
Rattus norvegicus [10] = species on record: Rattus norvegicus; experiment: Compound was tested for the effective dose (ED50) for each time point in Rats. 95% confidence limits are given in parentheses 1 Hour; assay type: functional
How it was run: (§2)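 Rat MES time-course study. Compounds are given orally, and block of the hind-limb tonic-extensor seizure induced by corneal electroshock is assessed at each time point. For each time point, the ED50 (mg/kg) is reported with 95% confidence limits.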

[11] = Inhibition concentration by inhibition of carbonic anhydrase from brain in Rat. 95% confidence limits are given in parentheses.
Mus musculus [12] = species on record: Mus musculus; experiment: Compound was tested for the effective dose (ED50) for each time point in Mice. 95% confidence limits are given in parentheses 2 Hour; assay type: functional
Mus musculus [13] = species on record: Mus musculus; experiment: Compound was tested for the effective dose (ED50) for each time point in Mice. 95% confidence limits are given in parentheses 4 Hour; assay type: functional
Mus musculus [14] = species on record: Mus musculus; experiment: Compound was tested for the effective dose (ED50) for each time point in Mice. 95% confidence limits are given in parentheses 24 Hour; assay type: functional
How it was run: (§3)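 Mouse MES time-course study. Compounds are given orally, and hind-limb tonic-extensor block after corneal-electrode shock is scored at each time point. For each time point, the ED50 (mg/kg) is reported with 95% confidence limits.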

[15] = (§4) Partition coefficient (logP); assay type: physicochemical; details: octanol/water
How it was run: (§5)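 Apparent octanol–water partition coefficient D, measured in unbuffered water (pH 7.2–7.6) using an HPLC refractive-index assay. True P is calculated as […], and P7.4 as P/[1 + 10^(7.4 − pKa)], using pKa values from potentiometric titration.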

[16] = as §4; assay type: physicochemical; details: octanol/water; how it was run: as §5; remark: listed apart in the source
Rattus norvegicus [17] = species on record: Rattus norvegicus; experiment: Compound was tested for the effective dose (ED50) for each time point in Rats. 95% confidence limits are given in parentheses 8 Hour; assay type: functional; how it was run: as §2
Rattus norvegicus [18] = species on record: Rattus norvegicus; experiment: Compound was tested for the effective dose (ED50) for each time point in Rats. 95% confidence limits are given in parentheses 16 Hour; assay type: functional; how it was run: as §2
[19] = Inhibition concentration by inhibition of carbonic anhydrase from synaptosomes in Rat. 95% confidence limits are given in parentheses.; assay type: subcellular, Brain
Rattus norvegicus [20] = species on record: Rattus norvegicus; experiment: Compound was tested for the effective dose (ED50) for each time point in Rats. 95% confidence limits are given in parentheses 4 Hour; assay type: functional; how it was run: as §2
[21] = Inhibition concentration by inhibition of carbonic anhydrase from blood in Rat. 95% confidence limits are given in parentheses.
Rattus norvegicus [22] = species on record: Rattus norvegicus; experiment: Compound was tested for the effective dose (ED50) for each time point in Rats. 95% confidence limits are given in parentheses 48 Hour; assay type: functional; how it was run: as §2
[23] = pH 7.4 value at pH 7.25; assay type: ADME; how it was run: as §5
[24] = as §4; assay type: physicochemical; details: octanol/water; how it was run: as §5; remark: listed apart in the source
Mus musculus [25] = species on record: Mus musculus; experiment: Compound was tested for the effective dose (ED50) for each time point in Mice. 95% confidence limits are given in parentheses 12 hr; assay type: functional; how it was run: as §3
[26] = Inhibition concentration by inhibition of carbonic anhydrase from myelin in Rat. 95% confidence limits are given in parentheses.
[27] = Pharmacokinetic parameter :The dissociation constant values at 25 degrees C, obtained by potentiometric titration.; assay type: ADME
Rattus norvegicus [28] = species on record: Rattus norvegicus; experiment: Compound was tested for the effective dose (ED50) for each time point in Rats. 95% confidence limits are given in parentheses 2 Hour; assay type: functional; how it was run: as §2
Rattus norvegicus [29] = species on record: Rattus norvegicus; experiment: Compound was tested for the effective dose (ED50) for each time point in Rats. 95% confidence limits are given in parentheses 12 Hour; assay type: functional; how it was run: as §2
Mus musculus [30] = species on record: Mus musculus; experiment: Compound was tested for the effective dose (ED50) for each time point in Mice. 95% confidence limits are given in parentheses 1 Hour; assay type: functional
[31] = Pharmacokinetic parameter :log P7.4 log P value at pH 7.4; assay type: physicochemical; details: buffer, read-out: Log D7.4; how it was run: as §5
Rattus norvegicus [32] = species on record: Rattus norvegicus; experiment: Compound was tested for the effective dose (ED50) for each time point in Rats. 95% confidence limits are given in parentheses 24 Hour; assay type: functional; how it was run: as §2
[33] = Inhibition concentration by inhibition of carbonic anhydrase from kidney in Rat. 95% confidence limits are given in parentheses.
[34] = Inhibition concentration by inhibition of carbonic anhydrase from synaptosomes in Rat
[35] = Inhibition concentration by inhibition of carbonic anhydrase from myelin in Rat
[36] = Inhibition concentration by inhibition of carbonic anhydrase from brain in Rat
[37] = Inhibition concentration by inhibition of carbonic anhydrase from kidney in Rat
[38] = Inhibition concentration by inhibition of carbonic anhydrase from blood in Rat
Mus musculus [39] = experiment: Activity against maximal electroshock seizures in mice, 4 hr following oral administration of 15 mg/kg of compound; assay type: functional; how it was run: as §1
Mus musculus [40] = experiment: Activity against maximal electroshock seizures in mice, 4 hr following oral administration of 30 mg/kg of compound; assay type: functional; how it was run: as §1
Mus musculus [41] = experiment: Activity against maximal electroshock seizures in mice, 4 hr following oral administration of 300 mg/kg of compound; assay type: functional; how it was run: as §1
Mus musculus [42] = experiment: Activity against maximal electroshock seizures in mice, 4 hr following oral administration of 75 mg/kg; assay type: functional; how it was run: as §1
[43] = pH 7.4 value at 7.61 pH; assay type: ADME; how it was run: as §5
Mus musculus [44] = experiment: Activity against maximal electroshock seizures in mice, 4 hr following oral administration of 75 mg/kg of compound; assay type: functional; how it was run: as §1
[45] = pH 7.4 value at 7.35 pH; assay type: ADME; how it was run: as §5
Mus musculus [46] = species on record: Mus musculus; experiment: Compound was tested for the effective dose (ED50) for each time point in Mice. 95% confidence limits are given in parentheses 16 Hour; assay type: functional; how it was run: as §3
[47] = Inhibition concentration of the compounds were determined by inhibition of carbonic anhydrase from kidney in Rat. 95% confidence limits are given in parentheses.

SMILES: CC1(C)O[C@H]2[C@H](CO[C@]3(COS(N)(=O)=O)OC(C)(C)O[C@H]23)O1
- Block (Mus musculus [1]): 20%
- Block (Mus musculus [2]): 50%
- ED50 (Mus musculus [3]): 82 mg/kg

SMILES: CC1(C)O[C@@H]2[C@@H](CC[C@@]3(COS(N)(=O)=O)OC(C)(C)O[C@@H]23)O1
- Block (Mus musculus [4]): 30%
- ED50 (Mus musculus [3]): 16.6 mg/kg
- Block (Mus musculus [5]): 80%

SMILES: CC1(C)O[C@H]2[C@@H]3OS(=O)(=O)O[C@@H]3CO[C@@]2(COS(=O)(=O)N=[N+]=[N-])O1
- Block (Mus musculus [6]): 0%
- Block (Mus musculus [5]): 100%

SMILES: CC1(C)O[C@H]2[C@H](O)[C@@H](Cl)CO[C@@]2(COS(N)(=O)=O)O1
- Block (Mus musculus [7]): 90%
- ED50 (Mus musculus [3]): 24 mg/kg
- Block (Mus musculus [8]): 50%

SMILES: CC(C)(C)OC(=O)N=S1O[C@@H]2[C@@H](CO[C@@]3(COS(N)(=O)=O)OC(C)(C)O[C@@H]23)O1 (stereo partly drawn)
- Block (Mus musculus [9]): 40%

SMILES: CC1(C)O[C@@H]2[C@@H](CO[C@@]3(COS(N)(=O)=O)OC(C)(C)O[C@@H]23)O1 [TOPIRAMATE]
- ED50 (Rattus norvegicus [10]): 15 mg/kg
- IC50 [11]: 4550 nM
- ED50 (Mus musculus [12]): 47.6 mg/kg
- ED50 (Mus musculus [13]): 53.5 mg/kg
- ED50 (Mus musculus [14]): > 1000 mg/kg
- logP [15]: 3.26
- logP [16]: 0.5
- ED50 (Rattus norvegicus [17]): 15 mg/kg
- ED50 (Rattus norvegicus [18]): 103 mg/kg
- IC50 [19]: 4840 nM
- ED50 (Rattus norvegicus [20]): 6.7 mg/kg
- IC50 [21]: 8890 nM
- ED50 (Mus musculus [3]): 53 mg/kg
- ED50 (Rattus norvegicus [22]): > 1000 mg/kg
- P7.4 [23]: 3.31
- logP [24]: 0.53
- ED50 (Mus musculus [25]): 246 mg/kg
- IC50 [26]: 1360 nM
- pKa [27]: 8.66
- ED50 (Rattus norvegicus [28]): 16 mg/kg
- ED50 (Rattus norvegicus [29]): 34 mg/kg
- ED50 (Mus musculus [30]): 43.8 mg/kg
- logD [31]: 0.51
- ED50 (Rattus norvegicus [32]): 153 mg/kg
- IC50 [33]: 8350 nM

SMILES: CC(=O)Nc1nnc(S(N)(=O)=O)s1 [ACETAZOLAMIDE]
- IC50 [34]: 7 nM
- IC50 [35]: 24 nM
- IC50 [36]: 12 nM
- IC50 [37]: 650 nM
- IC50 [38]: 37 nM

SMILES: CC1(C)O[C@@H]2[C@H]3OS(=O)(=O)O[C@H]3CO[C@]2(COS(N)(=O)=O)O1
- Block (Mus musculus [39]): 30%
- Block (Mus musculus [40]): 80%
- ED50 (Mus musculus [3]): 22 mg/kg

SMILES: CCC1(CC)O[C@@H]2[C@@H](CO[C@@]3(COS(N)(=O)=O)OC(C)(C)O[C@@H]23)O1
- logP [16]: 1.55
- Block (Mus musculus [41]): 80%
- logP [24]: 1.52
- Block (Mus musculus [42]): 0%
- P7.4 [43]: 31.5
- pKa [27]: 8.62
- logD [31]: 1.5

SMILES: CC1(C)O[C@H]2[C@@H]3O[C@H](c4ccccc4)O[C@@H]3CO[C@@]2(COS(N)(=O)=O)O1
- Block (Mus musculus [42]): 20%
- Block (Mus musculus [5]): 0%

SMILES: CC1(C)O[C@H]2[C@@H]3OS(=O)(=O)O[C@@H]3CO[C@@]2(COS(=O)(=O)n2ccnc2)O1
- Block (Mus musculus [44]): 100%
- Block (Mus musculus [6]): 0%

SMILES: CCC1(CC)O[C@H]2[C@@H]3OS(=O)(=O)O[C@@H]3CO[C@@]2(COS(N)(=O)=O)O1
- Block (Mus musculus [44]): 100%
- Block (Mus musculus [6]): 0%

SMILES: CC1(C)O[C@H]2[C@@H]3OS(=O)(=O)O[C@@H]3CO[C@@]2(COS(N)(=O)=O)O1
- P7.4 [45]: 2.42
- ED50 (Rattus norvegicus [10]): 3.8 mg/kg
- IC50 [11]: 21 nM
- ED50 (Mus musculus [12]; Mus musculus, 2 h, read-out: ED50): 6.6 mg/kg
- ED50 (Mus musculus [46]): 50 mg/kg
- ED50 (Mus musculus [14]): 72 mg/kg
- IC50 [47]: 130 nM
- logP [15]: 2.44
- logP [16]: -1.01
- ED50 (Rattus norvegicus [17]): 1 mg/kg
- ED50 (Rattus norvegicus [18]): 2.5 mg/kg
- IC50 [19]: 21 nM
- ED50 (Rattus norvegicus [20]): 1.7 mg/kg
- IC50 [21]: 84 nM
- ED50 (Rattus norvegicus [22]): 18 mg/kg
- logP [24]: 0.42
- ED50 (Mus musculus [25]): 23 mg/kg
- IC50 [26]: 52 nM
- pKa [27]: 8.51
- ED50 (Rattus norvegicus [28]): 5.1 mg/kg
- Block (Mus musculus [5]): 100%
- ED50 (Rattus norvegicus [29]): 1.3 mg/kg
- ED50 (Mus musculus [30]; Mus musculus, 1 h, read-out: ED50): 8.6 mg/kg
- logD [31]: 0.38
- ED50 (Rattus norvegicus [32]): 2.6 mg/kg
